Reference: ChEMBL document CHEMBL1159377, “Synthetic approach to exo-endo cross-conjugated cyclohexadienones and its application to the syntheses of dehydrobrachylaenolide, isodehydrochamaecynone, and trans-isodehydrochamaecynone” (J Nat Prod, 2003)
pIC50: −log10 of the molar value.

Legend:
Coptotermes formosanus [1] = test: Insecticidal activity against Coptotermes formosanus assessed as mortality at 1000 ppm after 2 days by filter paper contact method relative to control; type: functional
Coptotermes formosanus [2] = test: Insecticidal activity against Coptotermes formosanus assessed as mortality at 100 ppm after 1 day by filter paper contact method relative to control; type: functional
Coptotermes formosanus [3] = test: Insecticidal activity against Coptotermes formosanus assessed as mortality at 100 ppm after 2 days by filter paper contact method relative to control; type: functional
Coptotermes formosanus [4] = test: Insecticidal activity against Coptotermes formosanus assessed as mortality at 100 ppm after 7 days by filter paper contact method relative to control; type: functional
Coptotermes formosanus [5] = test: Insecticidal activity against Coptotermes formosanus assessed as mortality at 1000 ppm after 7 days by filter paper contact method relative to control; type: functional
Coptotermes formosanus [6] = test: Insecticidal activity against Coptotermes formosanus assessed as mortality at 100 ppm after 5 days by filter paper contact method relative to control; type: functional
Coptotermes formosanus [7] = test: Insecticidal activity against Coptotermes formosanus assessed as mortality at 1000 ppm after 5 days by filter paper contact method relative to control; type: functional
Coptotermes formosanus [8] = test: Insecticidal activity against Coptotermes formosanus assessed as mortality at 1000 ppm after 1 day by filter paper contact method relative to control; type: functional
A549 [9] = test: Inhibition of IL-1-beta-induced ICAM1 protein expression in human A549 cells at 1 uM treated for 1 hr before IL1-beta challenge for 6 hrs relative to control; type: functional
Method in brief: (§1)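 A549 cells at 3 × 10⁴/well pretreated with compound 1 h, then IL-1β at 0.25 ng/mL final for 6 h. Cells fixed in 1% paraformaldehyde and blocked with 1% BSA overnight. Mouse anti-human ICAM-1 and peroxidase anti-mouse IgG each 60 min at 37 °C. o-Phenylenediamine/H₂O₂ substrate (citrate pH 5.3), 20 min dark, A415. Expression normalised between IL-1β-treated and unstimulated wells. Triplicate.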

[10] = Cytotoxicity against human A549 cells after 24 hrs at 320 uM by MTT assay relative to control; type: cell-based; conditions: read-out: T/C
Method in brief: (§2)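 A549 lung carcinoma cells grown in RPMI 1640 with 10% fetal calf serum, 50 µM 2-mercaptoethanol and penicillin-streptomycin-neomycin. Cells incubated with or without compound for 24 h, with MTT (500 µg/mL) present for the last 4 h. Formazan solubilised overnight in 5% SDS, absorbance read at 595 nm. Viability (%) = (sample − background)/(control − background) × 100. Triplicate cultures, mean ± SD.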

[11] = Cytotoxicity against human A549 cells after 24 hrs at 1000 uM by MTT assay relative to control; type: cell-based; conditions: read-out: T/C; method in brief: as §2
A549 [12] = test: Inhibition of IL-1-beta-induced ICAM1 protein expression in human A549 cells at 10 uM treated for 1 hr before IL1-beta challenge for 6 hrs relative to control; type: functional; method in brief: as §1
A549 [13] = test: Inhibition of IL-1-beta-induced ICAM1 protein expression in human A549 cells at 320 uM treated for 1 hr before IL1-beta challenge for 6 hrs relative to control; type: functional; method in brief: as §1
[14] = Cytotoxicity against human A549 cells after 24 hrs at 3.2 uM by MTT assay relative to control; type: cell-based; conditions: read-out: T/C; method in brief: as §2
[15] = Cytotoxicity against human A549 cells after 24 hrs at 1 uM by MTT assay relative to control; type: cell-based; conditions: read-out: T/C; method in brief: as §2
A549 [16] = test: Inhibition of IL-1-beta-induced ICAM1 protein expression in human A549 cells at 3.2 uM treated for 1 hr before IL1-beta challenge for 6 hrs relative to control; type: functional; method in brief: as §1
[17] = Cytotoxicity against human A549 cells after 24 hrs at 100 uM by MTT assay relative to control; type: cell-based; conditions: read-out: T/C; method in brief: as §2
A549 [18] = test: Inhibition of IL-1-beta-induced ICAM1 protein expression in human A549 cells at 100 uM treated for 1 hr before IL1-beta challenge for 6 hrs relative to control; type: functional; method in brief: as §1
A549 [19] = test: Inhibition of IL-1-beta-induced ICAM1 protein expression in human A549 cells at 32 uM treated for 1 hr before IL1-beta challenge for 6 hrs relative to control; type: functional; method in brief: as §1
A549 [20] = test: Inhibition of IL-1-beta-induced ICAM1 protein expression in human A549 cells at 1000 uM treated for 1 hr before IL1-beta challenge for 6 hrs relative to control; type: functional; method in brief: as §1
A549 [21] = test: Inhibition of IL-1-beta-induced ICAM1 protein expression in human A549 cells treated for 1 hr before IL1-beta challenge for 6 hrs; type: functional, cell-based; method in brief: as §1
A549 [22] = test: Cytotoxicity against human A549 cells after 24 hrs by MTT assay; type: cell-based; conditions: A549, 24 h
Method in brief: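 A549 cells (RPMI 1640, 10% FCS, 50 µM 2-mercaptoethanol, antibiotics) incubated with test compound 24 h; MTT 500 µg/mL pulsed for final 4 h; formazan dissolved in 5% SDS overnight; absorbance 595 nm. Viability % = (sample − background)/(control − background) × 100. Triplicate cultures.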

[23] = Cytotoxicity against human A549 cells after 24 hrs at 10 uM by MTT assay relative to control; type: cell-based; conditions: read-out: T/C; method in brief: as §2
[24] = Cytotoxicity against human A549 cells after 24 hrs at 32 uM by MTT assay relative to control; type: cell-based; conditions: read-out: T/C; method in brief: as §2

| SMILES | Activity (Coptotermes formosanus [1]) [%] | Activity (Coptotermes formosanus [2]) [%] | Activity (Coptotermes formosanus [3]) [%] | Activity (Coptotermes formosanus [6]) [%] | Activity (Coptotermes formosanus [7]) [%] | Activity (Coptotermes formosanus [8]) [%] | pIC50 (A549 [21]) | further results |
| --- | --- | --- | --- | --- | --- | --- | --- | --- |
| C#C[C@@H]1CC[C@@]2(C)C=CC(=O)[C@@H](C)[C@@H]2C1 | 97 | 0 | 0 | 43 | 100 | 80 | – | Activity (Coptotermes formosanus [4]): 100%; Activity (Coptotermes formosanus [5]): 100% |
| C=C1C(=O)C=C[C@]2(C)CC[C@H]3C(=C)C(=O)O[C@H]3[C@@H]12 [DEHYDROBRACHYLAENOLIDE] | – | – | – | – | – | – | 5.52 | T/C (A549 [9]): 75.5%; viability at 24 h, 320 µM [10]: 28.6%; viability at 24 h, 1000 µM [11]: 11.8%; T/C (A549 [12]): 1.1%; T/C (A549 [13]): -1.4%; viability at 24 h, 3.2 µM [14]: 90.8%; viability at 24 h, 1 µM [15]: 100%; T/C (A549 [16]): 44.4%; viability at 24 h, 100 µM [17]: 29.3%; T/C (A549 [18]): -0.3%; T/C (A549 [19]): 0.1%; T/C (A549 [20]): -3.3%; Activity (A549 [21]): Dose-dependent effect; pIC50 (A549 [22]): 4.26; viability at 24 h, 10 µM [23]: 93.8%; viability at 24 h, 32 µM [24]: 68.8% |
| C#C[C@@H]1CC[C@@]2(C)CCC(=O)[C@@H](C)[C@@H]2C1 | 93 | 0 | 0 | 0 | 100 | 0 | – | – |
| C#C[C@@H]1CC[C@@]2(C)C=CC(=O)C(C)=C2C1 [DEHYDROCHAMAECYNONE] | 90 | 0 | 0 | 7 | 100 | 13 | – | – |
| C#C[C@@H]1CC[C@@]2(C)C=CC(=O)[C@@H](C)[C@H]2C1 [CHAMAECYNONE] | 97 | 0 | 0 | 27 | 100 | 27 | – | Activity (Coptotermes formosanus [4]): 87%; Activity (Coptotermes formosanus [5]): 100% |
| C=C1C(=O)O[C@H]2[C@H]3[C@H](C)C(=O)C=C[C@]3(C)CC[C@@H]12 [TUBERIFERINE] | – | – | – | – | – | – | 5.13 | – |
| C[C@@H]1C(=O)O[C@@H]2[C@H]1CC[C@@]1(C)CCC(=O)[C@@H](C)[C@H]21 | – | – | – | – | – | – | < 3.00 | – |
| C#C[C@@H]1CC[C@@]2(C)C=CC(=O)C(=C)[C@@H]2C1 | 93 | 0 | 3 | 17 | 100 | 33 | – | – |
| C=C1C(=O)O[C@H]2[C@H]3[C@H](C)C(=O)CC[C@]3(C)CC[C@@H]12 | – | – | – | – | – | – | 4.77 | – |
